Each structure is given as a SMILES string. Calls of active or inactive are those of the source. The calls are words filed in the database; no cut-off is given here.

This is an account of results in ChEMBL document CHEMBL5104200, “Discovery and Biological Characterization of PRMT5:MEP50 Protein-Protein Interaction Inhibitors” (J Med Chem, 2022).

Experiment [1] relates to LNCaP. Description: Induction of cell death in human LNCaP cells incubated for 72 hrs by MTT assay. In kind it is functional, cell-based. The gist of the method: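 LNCaP seeded 7,000 cells/well, attached 24 h, then given an 11-point dilution series plus DMSO control (constant 0.25% DMSO) for 72 h at 37 °C, 5% CO2. MTT at 0.5 mg/mL in complete RPMI for 4 h, then dissolved in DMSO and read at 570 nm. IC50 from regression curve; mean of three biological replicates.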
(Formazan colour is commonly taken as a measure of viable cells.)

In experiment [2] the target is T1, PRMT5/MEP50 complex (Homo sapiens) (UniProt O14744+Q9BQA1). Description: Inhibition of PRMT5/MEP50 (unknown origin) protein-protein interaction expressed in COS-1 cells at 250 to 500 nM incubated for 18 hrs by BiFC screening analysis relative to control. In kind it is cell-based. Conditions: dose 250-500 nM. An outline of the steps:
(§1)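 COS-1 seeded 50,000 cells/well, co-transfected with Myc-VN155-PRMT5, HA-VC-MEP50 and FLAG-NLS-CFP. After 24 h transfection, treated 18 h at 0.5 µM or 0.25 µM (separate screens), then imaged (YFP, CFP). Per-cell YFP:CFP ratio normalized to DMSO gives BiFC efficiency; % inhibition = 100% − efficiency. Single biological replicate screens.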

In another experiment the test system is A549. The experiment is described as follows: Cytotoxicity against human A549 cells after 72 hrs by MTT assay. It counts as functional, cell-based. Conditions: A549, 72 h.
In experiment [3] the test system is LNCaP. Description: Upregulation of RB1 gene expression in human LNCaP cells at 500 nM after 72 hrs by RT-qPCR analysis. In kind it is functional, cell-based. The gist of the method:
(§2)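 LNCaP seeded in 6 or 10 cm dishes, attached 24 h, treated 500 nM or DMSO for 72 h. RNA by Trizol, integrity checked on agarose gel. RT-qPCR in technical triplicate, CT normalized to GAPDH; three biological replicates, Student's t-test.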

Experiment [4] has as its target T1, PRMT5/MEP50 complex (Homo sapiens). Description: Inhibition of PRMT5 /MEP50 protein-protein interaction in human LNCaP cells assessed as increase in IVL gene expression at 500 nM after 72 hrs by RT-qPCR analysis. A general note: Real-time PCR tracks product formation cycle by cycle.
The target is the same in experiment [5]. The experiment is described as follows: Inhibition of PRMT5 /MEP50 protein-protein interaction in human LNCaP cells assessed as reduction in H4R3me2 level after 72 hrs by densitometry method. It counts as cell-based. The note with it: DDE = dose-dependent effect. The gist of the method:
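LNCaP treated 72 h; lysed in RIPA with protease inhibitors, protein by Bradford, 20 µg loaded on 15% gel. Blotted with anti-H4R3 and anti-H4R3me2s, IRDye 800CW secondary, infrared imaging. H4R3me2s integrated intensity normalized to H4R3 versus DMSO; three biological replicates, t-test.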

Experiment [6] shares this target. The experiment is described as follows: Inhibition of PRMT5/MEP50 protein-protein interaction in human LNCaP cells assessed as reduction in TGF-beta signalling after 72 hrs.
Experiment [7] has as its system LNCaP. Description: Upregulation of PTEN gene expression in human LNCaP cells at 500 nM after 72 hrs by RT-qPCR analysis. In kind it is functional, cell-based. The gist of the method: as §2
In experiment [8] the target is T1, PRMT5/MEP50 complex (Homo sapiens). The experiment is described as follows: Inhibition of PRMT5 /MEP50 protein-protein interaction in human LNCaP cells at 500 nM incubated for 24 hrs by co-immunoprecipitation method. It counts as cell-based. An outline of the steps: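 LNCaP treated 500 nM or DMSO for 24 h, lysed 1 h at 4 °C in Tris pH 7.4/NaCl/EDTA/Triton buffer with protease inhibitors. 1 mg/mL lysate immunoprecipitated overnight with anti-PRMT5, anti-MEP50 or rabbit IgG on protein A beads. Blots probed for PRMT5 and MEP50; signal normalized to 0.4% input.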

The next experiment concerns COS-1. Description: Induction of cell death in African green monkey COS-1 cells at 10 uM. In kind it is functional, cell-based. The note with it: Chlorocebus aethiops.
For experiment [9], the target named is T1, PRMT5/MEP50 complex (Homo sapiens). Description: Inhibition of PRMT/MEP50 (unknown origin) protein-protein interaction expressed in COS-1 cells incubated for 18 hrs by BiFC screening analysis. In kind it is cell-based. Conditions: DDE = dose-dependent effect. The gist of the method:
as §1

Experiment [10] has the same target. Description: Inhibition of PRMT5/MEP50 (unknown origin) protein-protein interaction expressed in COS-1 cells at 0.25 uM incubated for 18 hrs by BiFC screening analysis relative to control. It counts as cell-based. An outline of the steps: as §1
Experiment [11] shares this target. The experiment is described as follows: Inhibition of PRMT5/MEP50 (unknown origin) protein-protein interaction expressed in COS-1 cells at 10 uM incubated for 18 hrs by BiFC screening analysis relative to control. In kind it is cell-based. The gist of the method: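 Transfected COS-1 cells (VN-PRMT5, VC-MEP50, NLS-CFP) treated at 10 µM or DMSO six hours after transfection; imaged 24 h after transfection. Per-cell YFP:CFP mean intensity ratio normalized to DMSO gives BiFC efficiency; inhibition = 100% minus efficiency. Single biological replicate screen.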

For `CCc1noc(C)c1COc1cccc(C(=O)NNC(=O)c2ccc3ccccc3n2)c1`, the IC50 in the experiment on LNCaP [1] came to 0.43 µM; with A549 it was 0.447 µM. In addition, in the experiment with LNCaP [1] (DDE = dose-dependent effect), the Activity entry is “Dde”. The inhibition result in experiment [2], in experiment [4] and in [6] was “Active” in each case. Besides, the outcome in the experiment with LNCaP [3] and in the experiment on LNCaP [7] was Active. For the same compound, the inhibition result in experiment [5] is “Dde”; in experiment [8], 65.4%.
On to `Cc1noc(C)c1COc1cccc(C(=O)NNC(=O)c2ccc3ccccc3n2)c1`, for which the midpoint of inhibition in the experiment on LNCaP [1], the IC50, lay at 1.66 µM. The result with COS-1 was Active. Moreover, the inhibition entry in experiment [9] is “Dde”; in experiment [10], 41%.
In turn, `CCN(CC)c1ccc(/C=C2\S/C(=N/NC(=O)c3ccc(Cl)cc3Cl)NC2=O)cc1` yielded an inhibition in [11] of 24%.
Take `c1ccc(-n2cnc3ccccc32)cc1`: the inhibition in experiment [11] was 24%.
With `Cn1cc(C(=O)NCC2CCN(C(=O)c3nc(-c4ccccc4)n4c3CCCCC4)CC2)cn1`, in experiment [11], the inhibition is 24%.
The compound `CCCCC(=O)Nc1sc2c(c1C(=O)NC1CCS(=O)(=O)C1)CCC(C(C)(C)C)C2` (stereo not drawn) yielded an inhibition in [11] of 24%.

A word on the IC50: it is the midpoint of a concentration-inhibition curve. As usually defined, the inhibition is the share of the control response that was lost under treatment.
